Tests used:
[1] = Cytotoxicity against human primary soft tissue sarcoma cells after overnight incubation by Alamar blue assay; format: functional, cell-based
Method in brief: (§1)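 Primary tumor cell cultures that passed histological and cytological screening; thawed at 37 °C, resuspended in maintenance medium, live/dead counted, plated at 1.0 × 10^3 cells/well. Samples added at 1/10 cell suspension volume, overnight at 37 °C. Alamar Blue then added at 1/10 well volume; fluorescence (ex 530, em 590 nm) read at 3 h and 3 days post-dye. Percent inhibition versus untreated and cell-free controls gave IC50.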

[2] = Cytotoxicity against human high-grade leiomyosarcoma cells after overnight incubation by Alamar blue assay; format: functional, cell-based; method in brief: as §1

Compound	IC50 [1]	IC50 [2]
CC1=C[C@H]2O[C@@H]3C[C@@H](OC(=O)/C=C/C=C\C(OCCC4=CCOC4=O)C(C)O)[C@](C)([C@@]2(COC(=O)/C=C(\C)CCO)CC1)[C@]31CO1 (stereo partly specified) [TRICHOVERRITONE]	0.13 pM	0.026 pM
CC1=C[C@H]2O[C@@H]3C[C@@H](OC(=O)/C=C/C=C\C(OCCC4=CCOC4=O)C(C)O)[C@](C)([C@@]2(CO)CC1)[C@]31CO1 (stereo partly specified)	0.03 pM	0.018 pM
C/C1=C\C(=O)OC[C@]23CCC(CO)=C[C@H]2O[C@@H]2C[C@@H](OC(=O)/C=C\C=C\[C@H]([C@@H](C)O)OCC1)[C@@]3(C)[C@]21CO1	0.046 pM	0.085 pM
